Results as given in ChEMBL document CHEMBL1125736, “N-[(omega-amino-1-hydroxyalkyl)phenyl]methanesulfonamide derivatives with class III antiarrhythmic activity” (1991).

How the values were obtained:
Assay type in all cases: functional
Oryctolagus cuniculus [1] = species on record: Oryctolagus cuniculus; test: Tested for effective refractory period measured at a pacing rate of 1 Hz in vitro with rabbit heart tissue preparations.
In short: (§1)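 Isolated rabbit heart tissues, all from one heart, each its own baseline; 2 h equilibration, perfusate changed every 15 min, basal stimulation 2 Hz between measurements. Exposed to 10^-7, 10^-6 and 10^-5 M drug, 15 min each; values reported at 10^-5 M as percent change from baseline. Drug solutions prepared daily in glass-distilled water. Force and rate recorded on polygraph.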

Oryctolagus cuniculus [2] = species on record: Oryctolagus cuniculus; test: Tested for conduction time measured at a pacing rate of 3 Hz in vitro with rabbit heart tissue preparations.; in short: as §1
Oryctolagus cuniculus [3] = species on record: Oryctolagus cuniculus; test: Tested for rate automaticity measured in beats per minute from unpaced right atria of rabbit heart.; in short: as §1
Oryctolagus cuniculus [4] = species on record: Oryctolagus cuniculus; test: Tested for force of contraction measured in mg at a pacing rate of 2 Hz in vitro with rabbit heart tissue preparations.; in short: as §1
Oryctolagus cuniculus [5] = species on record: Oryctolagus cuniculus; test: Tested for effective refractory period measured at a pacing rate of 3 Hz in vitro with rabbit heart tissue preparations.; design: unit: %; in short: as §1
Oryctolagus cuniculus [6] = species on record: Oryctolagus cuniculus; test: Tested for conduction time measured at a pacing rate of 1 Hz in vitro with rabbit heart tissue preparations.; in short: as §1

`CCCCCCCCCCN(CC)CCCC(O)c1ccc(NS(C)(=O)=O)cc1` (stereo not drawn) gave an ERP1 (Oryctolagus cuniculus [1]) of 11.8, a CT3 (Oryctolagus cuniculus [2]) of 74.3 and a Rate (Oryctolagus cuniculus [3]) of -11. The FOC (Oryctolagus cuniculus [4]) was -23.1, the ERP3 (Oryctolagus cuniculus [5]) was 16.1 and the CT1 (Oryctolagus cuniculus [6]) was 63.2.

`CCCCCCCN(CC)CC(O)c1ccc(NS(C)(=O)=O)cc1` (stereo not drawn) showed an ERP1 (Oryctolagus cuniculus [1]) of 22.9, a Rate (Oryctolagus cuniculus [3]) of -38 and an FOC (Oryctolagus cuniculus [4]) of -7. For the same compound, the ERP3 (Oryctolagus cuniculus [5]) was 26.2 and the CT1 (Oryctolagus cuniculus [6]) was 10.2.

Compound `CCCCCCCN(CC)CCCC(O)c1cccc(NS(C)(=O)=O)c1` (stereo not drawn) has an ERP1 (Oryctolagus cuniculus [1]) of 25.2, a CT3 (Oryctolagus cuniculus [2]) of 54 and a Rate (Oryctolagus cuniculus [3]) of -16. It also gave an FOC (Oryctolagus cuniculus [4]) of -15, an ERP3 (Oryctolagus cuniculus [5]) of 19 and a CT1 (Oryctolagus cuniculus [6]) of 21.3.

With `CCCCCCN(CC)CCCC(O)c1ccc(NS(C)(=O)=O)cc1` (stereo not drawn) the ERP1 (Oryctolagus cuniculus [1]) was 12.1, the CT3 (Oryctolagus cuniculus [2]) was 0 and the Rate (Oryctolagus cuniculus [3]) was -16. The FOC (Oryctolagus cuniculus [4]) was -10.9, the ERP3 (Oryctolagus cuniculus [5]) was 7.8 and the CT1 (Oryctolagus cuniculus [6]) was -6.5.

`CS(=O)(=O)Nc1ccc(C(O)CCCN2CCCCCCC2)cc1` (stereo not drawn) gave an ERP1 (Oryctolagus cuniculus [1]) of 21.4, a CT3 (Oryctolagus cuniculus [2]) of -4.7 and a Rate (Oryctolagus cuniculus [3]) of -10. The FOC (Oryctolagus cuniculus [4]) was -5.6, the ERP3 (Oryctolagus cuniculus [5]) was 23.5 and the CT1 (Oryctolagus cuniculus [6]) was -4.5.

In the case of `CCCCCCCN(CC)CCCC(=O)c1ccc(NS(C)(=O)=O)cc1`, the ERP1 (Oryctolagus cuniculus [1]) was 6.6, the CT3 (Oryctolagus cuniculus [2]) was 0.6 and the Rate (Oryctolagus cuniculus [3]) was -21. For the same compound, the FOC (Oryctolagus cuniculus [4]) was -6.7, the ERP3 (Oryctolagus cuniculus [5]) was 9.4 and the CT1 (Oryctolagus cuniculus [6]) was -2.7.

`CCCCCCCCN(CC)CCCC(O)c1ccc(NS(C)(=O)=O)cc1` (stereo not drawn) gave an ERP1 (Oryctolagus cuniculus [1]) of 5.3, a CT3 (Oryctolagus cuniculus [2]) of 29.8 and a Rate (Oryctolagus cuniculus [3]) of -28. For the same compound, the FOC (Oryctolagus cuniculus [4]) was 0.7, the ERP3 (Oryctolagus cuniculus [5]) was 4.3 and the CT1 (Oryctolagus cuniculus [6]) was 17.3.

Work on `CCCCCCCN(C)CCCC(O)c1ccc(NS(C)(=O)=O)cc1` (stereo not drawn) yielded an ERP1 (Oryctolagus cuniculus [1]) of 16.5, a CT3 (Oryctolagus cuniculus [2]) of 70 and a Rate (Oryctolagus cuniculus [3]) of -34. It also gave an FOC (Oryctolagus cuniculus [4]) of 8.5, an ERP3 (Oryctolagus cuniculus [5]) of 17.2 and a CT1 (Oryctolagus cuniculus [6]) of 13.

With `CS(=O)(=O)Nc1ccc(C(O)CCCN2CCCCCC2)cc1` (stereo not drawn) the ERP1 (Oryctolagus cuniculus [1]) was 17.1, the CT3 (Oryctolagus cuniculus [2]) was 0.2 and the Rate (Oryctolagus cuniculus [3]) was -11. For the same compound, the FOC (Oryctolagus cuniculus [4]) was 3.4, the ERP3 (Oryctolagus cuniculus [5]) was 18.3 and the CT1 (Oryctolagus cuniculus [6]) was 1.

For `CCCCCCCN(CC)CCCCc1ccc(NS(C)(=O)=O)cc1`, the ERP1 (Oryctolagus cuniculus [1]) was 28.3, the CT3 (Oryctolagus cuniculus [2]) was 140 and the Rate (Oryctolagus cuniculus [3]) was -27. The FOC (Oryctolagus cuniculus [4]) was -24.2, the ERP3 (Oryctolagus cuniculus [5]) was 19.2 and the CT1 (Oryctolagus cuniculus [6]) was 67.2.

With `CCCCCCCNCCCC(O)c1ccc(NS(C)(=O)=O)cc1` (stereo not drawn) the ERP1 (Oryctolagus cuniculus [1]) was 0.4, the CT3 (Oryctolagus cuniculus [2]) was 8.3 and the Rate (Oryctolagus cuniculus [3]) was -25. It also gave an FOC (Oryctolagus cuniculus [4]) of -12.1, an ERP3 (Oryctolagus cuniculus [5]) of 6.8 and a CT1 (Oryctolagus cuniculus [6]) of -7.4.

`CCCCCCCN(CC)CCC(O)c1ccc(NS(C)(=O)=O)cc1` (stereo not drawn) gave an ERP1 (Oryctolagus cuniculus [1]) of 37.5, a CT3 (Oryctolagus cuniculus [2]) of 40.3 and a Rate (Oryctolagus cuniculus [3]) of -35. For the same compound, the FOC (Oryctolagus cuniculus [4]) was -23, the ERP3 (Oryctolagus cuniculus [5]) was 39.3 and the CT1 (Oryctolagus cuniculus [6]) was 15.7.

Work on `CCCCCN(CC)CCCC(O)c1ccc(NS(C)(=O)=O)cc1` (stereo not drawn) yielded an ERP1 (Oryctolagus cuniculus [1]) of 20.8, a CT3 (Oryctolagus cuniculus [2]) of 11.9 and a Rate (Oryctolagus cuniculus [3]) of -20. It also gave an FOC (Oryctolagus cuniculus [4]) of 17.1, an ERP3 (Oryctolagus cuniculus [5]) of 11.6 and a CT1 (Oryctolagus cuniculus [6]) of 8.6.

`CC1CCN(CCCC(O)c2ccc(NS(C)(=O)=O)cc2)CC1` (stereo not drawn) was tested, and the ERP1 (Oryctolagus cuniculus [1]) was 4.5, the CT3 (Oryctolagus cuniculus [2]) was -6.5 and the FOC (Oryctolagus cuniculus [4]) was -1. For the same compound, the ERP3 (Oryctolagus cuniculus [5]) was 10.5 and the CT1 (Oryctolagus cuniculus [6]) was -2.

With `CCCCCCCN(CC)CCCC(O)c1ccc(Cl)cc1.Cl` (stereo not drawn) the ERP1 (Oryctolagus cuniculus [1]) was 10.5, the Rate (Oryctolagus cuniculus [3]) was -12 and the FOC (Oryctolagus cuniculus [4]) was -21. It also gave an ERP3 (Oryctolagus cuniculus [5]) of 14 and a CT1 (Oryctolagus cuniculus [6]) of 4.

With `CCCCCCC[N+](CC)(CC)CCCCc1ccc(Cl)cc1.O=P([O-])(O)O` [CLOFILIUM PHOSPHATE] the ERP1 (Oryctolagus cuniculus [1]) was 3, the CT3 (Oryctolagus cuniculus [2]) was -1.4 and the Rate (Oryctolagus cuniculus [3]) was -22. For the same compound, the FOC (Oryctolagus cuniculus [4]) was -10, the ERP3 (Oryctolagus cuniculus [5]) was 3.4 and the CT1 (Oryctolagus cuniculus [6]) was 0.
